Results taken from ChEMBL document CHEMBL1124387, “Cardiotonic agents. 9. Synthesis and biological evaluation of a series of (E)-4,5-dihydro-6-[2-[4-(1H-imidazol-1-yl)phenyl]ethenyl]-3 (2H)-pyridazinones: a novel class of compounds with positive inotropic, antithrombotic, and vasodilatory activities for the treatment of congestive heart failure” (J Med Chem, 1989).
Several values for one entry are separate records, joined by “and”; a condition that tells them apart may be missing. Equal entries are not always repeated.

Tests used:
[1] = tested on: Canis familiaris; assay: Hemodynamic activity in anesthetized dog as percent change in left ventricular myocardial activity from baseline (2271 mmHg/s) at 0.01 mg/kg administered intravenously; assay type: functional, Canis lupus familiaris, Heart left ventricle; conditions: route intravenous
Method in brief: (§1)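 Acutely instrumented anesthetized dogs (n = 6), 30-min control period. Compound in 0.9% saline, or dilute HCl diluted with saline, at 0.1 mL/kg iv over 1 min. At least four ascending half-log doses, 10 min apart, one compound per animal. Recorded: LV dP/dtmax, heart rate, aortic pressure and forelimb resistance. Values are maximum response from control average ± SEM.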

[2] = tested on: Canis familiaris; assay: Hemodynamic activity in anesthetized dog as percent change in fore limb resistance from baseline (2.77 mmHg/mL/min) at 0.03 mg/kg administered intravenously; assay type: functional, Canis lupus familiaris; conditions: route intravenous; method in brief: as §1
[3] = tested on: Canis familiaris; assay: Cardiovascular activity in presence of beta-adrenoceptor blockade in dogs as percent change in left ventricular myocardial contractility from base line (2327 mmHg/s) at 0.01 mg/kg dose before nadolol administration
[4] = Partition coefficient (logP); assay type: physicochemical; conditions: octanol/water
[5] = Inhibition of phosphodiesterase 3 from guinea pig cardiac tissue at 1*10e-7-1*10e-4 M; set-up: species or system Cavia porcellus
Method in brief: (§2)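 Fraction III cAMP-PDE from guinea pig heart or human platelets. Substrate [3H]cyclic AMP 1.0 μM at 30°C, with hydrolysis held to ≤10-20% and kept linear over 30 min. Compounds in DMSO, 2.5% final.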

[6] = tested on: Canis familiaris; assay: Weight of thrombus after 60 min of 10 ug/kg/min; assay type: functional, Canis lupus familiaris
Method in brief: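 Anesthetized adult dogs were given sodium pentobarbital (32 mg/kg iv), intubated and artificially respired, then allowed 30 min to stabilize after surgery. Circumflex coronary thrombosis was induced by delivering 50 μA through an intraluminal silver-coated copper electrode, which denuded the endothelium. Continuous drug or saline infusion began 15 min before current onset and ran throughout, with one treatment per animal. After 60 min of stimulation the thrombus was dissected and weighed.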

[7] = tested on: Canis familiaris; assay: Hemodynamic activity in anesthetized dog as percent change in fore limb resistance from baseline (2.77 mmHg/mL/min) at 0.001 mg/kg administered intravenously; assay type: functional, Canis lupus familiaris; conditions: route intravenous; method in brief: as §1
[8] = tested on: Canis familiaris; assay: Cardiovascular activity in presence of beta-adrenoceptor blockade in dogs as percent change in left ventricular myocardial contractility from base line (1869 mmHg/s) at 0.01 mg/kg dose given 15 min after nadolol; assay type: functional, Canis lupus familiaris, Heart left ventricle
[9] = tested on: Canis familiaris; assay: Hemodynamic activity in anesthetized dog as percent change in heart rate from baseline (152 bpm) at 0.3 mg/kg administered intravenously; assay type: functional, Canis lupus familiaris; conditions: route intravenous; method in brief: as §1
[10] = tested on: Canis familiaris; assay: Decrease in thrombus weight in anesthetized dog coronary artery; assay type: functional, Canis lupus familiaris
Method in brief: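 Pentobarbital-anesthetized (32 mg/kg iv), ventilated dogs, allowed 30 min to stabilize. Continuous infusion of compound (1.0, 3.0 or 10.0 μg/kg/min) or saline began 15 min before 50 μA current was applied to an intraluminal electrode in the circumflex coronary artery. After 60 min of stimulation the animals were euthanized and the thrombus dissected and weighed. One treatment per animal.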

[11] = biological target: Phosphodiesterase 3 (Homo sapiens, UniProt Q14432+Q13370); assay: Inhibition of phosphodiesterase 3 from human platelets at 1*10e-7-1*10e-4 M; method in brief: as §2
[12] = tested on: Canis familiaris; assay: Hemodynamic activity in anesthetized dog as percent change in heart rate from baseline (152 bpm) at 0.1 mg/kg administered intravenously; assay type: functional, Canis lupus familiaris; conditions: route intravenous; method in brief: as §1
[13] = tested on: Canis familiaris; assay: Hemodynamic activity in anesthetized dog as percent change in fore limb resistance from baseline (2.77 mmHg/mL/min) at 0.003 mg/kg administered intravenously; assay type: functional, Canis lupus familiaris; conditions: route intravenous; method in brief: as §1

In the case of `CC1CC(=O)NN=C1/C=C/c1ccc(-n2ccnc2)cc1.Cl` (stereo not drawn), the Change [1] is reported as 65%, the Change [2] is reported as -49% and the Change [3] is reported as 56%. It also gave a logP [4] of 1.71, an IC50 [5] of 250 nM and a Thrombus weight [6] of 10 mg. It also gave a Change [7] of 0.3%, a Change [8] of 25% and a Change [9] of 33%. The Inhibition [10] was 65% and 44%, the IC50 [11] was 0.077 µM and the Change [12] was 28%. It also gave a Change [13] of -15%.
